10 compounds from ChEMBL document CHEMBL1125309, “Discovery of a novel class of orally active, non-peptide angiotensin II antagonists” (J Med Chem, 1992) can be followed below.

The target of assay [1] is T1, Type-1 angiotensin II receptor (Oryctolagus cuniculus, UniProt P34976).
T1 sequence (P34976 whole entry): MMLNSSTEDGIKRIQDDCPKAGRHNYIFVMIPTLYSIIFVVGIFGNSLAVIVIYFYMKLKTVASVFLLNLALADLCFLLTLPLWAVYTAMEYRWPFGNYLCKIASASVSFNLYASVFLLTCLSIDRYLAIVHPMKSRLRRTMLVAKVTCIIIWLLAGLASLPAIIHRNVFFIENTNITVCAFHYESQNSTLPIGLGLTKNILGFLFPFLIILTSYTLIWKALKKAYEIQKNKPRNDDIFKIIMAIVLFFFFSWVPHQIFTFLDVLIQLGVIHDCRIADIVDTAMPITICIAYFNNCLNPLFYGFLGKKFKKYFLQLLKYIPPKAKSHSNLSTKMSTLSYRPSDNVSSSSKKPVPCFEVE
Briefly: Compound was evaluated for in vitro potency against angiotensin II receptor, type 1 in isolated rabbit aorta; value ranges from 8.08-8.22. The following applies: read-out: pA2 (converted). Put shortly: (§1)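 Isolated rabbit aortic ring preparation contracted with angiotensin II; concentration–response curves to AII run in the presence of antagonist; parallel rightward shifts analysed by Schild analysis to give pA2 and slope.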

The target in assay [2] is T2, Type-1 angiotensin II receptor B (Rattus norvegicus, UniProt P29089).
T2 sequence (P29089 whole entry): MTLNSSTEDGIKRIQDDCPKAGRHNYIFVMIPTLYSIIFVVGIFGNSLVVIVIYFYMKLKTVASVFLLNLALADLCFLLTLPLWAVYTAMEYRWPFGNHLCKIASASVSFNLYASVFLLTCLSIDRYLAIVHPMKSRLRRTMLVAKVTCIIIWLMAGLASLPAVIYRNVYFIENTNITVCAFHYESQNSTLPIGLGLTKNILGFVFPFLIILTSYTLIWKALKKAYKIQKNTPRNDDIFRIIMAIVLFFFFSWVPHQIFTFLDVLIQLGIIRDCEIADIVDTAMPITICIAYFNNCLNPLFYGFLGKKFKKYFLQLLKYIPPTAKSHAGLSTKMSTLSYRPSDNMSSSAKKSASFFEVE
Briefly: Compound was evaluated for binding affinity against angiotensin II receptor, type 1 in rat liver.

Assay [3] concerns the target T1, Type-1 angiotensin II receptor. Put plainly: Compound was evaluated for in vitro potency against Angiotensin II receptor, type 1 in isolated rabbit aorta; value ranges from 7.13-7.17. The following applies: read-out: pA2 (converted). The procedure, abridged: as §1
For assay [4] the target is unchanged. Put plainly: Compound was evaluated for in vitro potency against Angiotensin II receptor, type 1 in isolated rabbit aorta; value ranges from 5.53-5.69. The note with it: read-out: pA2 (converted). Put shortly:
as §1

For assay [5] the target is unchanged. Put plainly: Compound was evaluated for in vitro potency against angiotensin II receptor, type 1 in isolated rabbit aorta. It is filed as tissue-based. The note with it: read-out: pA2 (converted). Put shortly: as §1
Assay [6] has the same target. Put plainly: Compound was evaluated for in vitro potency against AT1 receptor in isolated rabbit aorta; value ranges from 7.91-7.97. The note with it: read-out: pA2 (converted). The procedure, abridged:
as §1

Assay [7] has as its target T2, Type-1 angiotensin II receptor B. Briefly: Compound was evaluated for binding affinity against AT1 receptor in rat liver. Put shortly: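 Displacement of [125I]saralasin from AT1 receptors in rat liver membranes; compounds tested at multiple concentrations as required; Ki derived from the binding curves.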
For assay [8], the target named is T1, Type-1 angiotensin II receptor. Briefly: Compound was evaluated for in vitro potency against angiotensin II receptor, type 1 in isolated rabbit aorta; value ranges from 8.70-8.83. The following applies: read-out: pA2 (converted). Put shortly:
as §1

What is called Ki is a dissociation constant, usually derived from enzyme kinetics or from competition with a known ligand. With `CCCCN(Cc1ccc(-c2ccccc2-c2nnn[nH]2)cc1)c1nc(C)ccc1C(=O)O`, in assay [1], the Kb is 8.32 nM. Moreover, the Ki in assay [2] came out at 122 nM.
Take `CCCCc1ncc(C(=O)O)c(N(C)Cc2ccc(-c3ccccc3-c3nn[nH]n3)cc2)n1`: the Kb in assay [3] is 74.1 nM.
With `O=C(O)c1cncnc1NCc1ccc(-c2ccccc2-c2nn[nH]n2)cc1`, in assay [4], the Kb was 2950 nM.
In the case of `CCCCN(Cc1ccc(-c2ccccc2-c2nn[nH]n2)cc1)c1nc(C)ncc1C(=O)O`, the Ki in assay [2] was determined as 15.3 nM.
Regarding `CCCCN(Cc1ccc(-c2ccccc2-c2nn[nH]n2)cc1)c1ncccc1C(=O)O`, the Kb in assay [5] was 0.316 nM.
On to `CCCCc1ncc(C(=O)O)c(NCc2ccc(-c3ccccc3-c3nn[nH]n3)cc2)n1`, for which the Kb in assay [6] was 12.3 nM. The compound further showed a Ki in assay [7] of 198 nM.
Regarding `CCCCN(Cc1ccc(-c2ccccc2-c2nnn[nH]2)cc1)c1ncncc1C(=O)O`, the inhibition constant Ki in assay [2] came to 3.13 nM. Also, the Kb in assay [5] is 0.117 nM.
In assay [2], `CCCN(Cc1ccc(-c2ccccc2-c2nnn[nH]2)cc1)c1ncccc1C(=O)O` returned a Ki of 0.76 nM.
On the same count and under the same terms, the same measure for `CCCN(Cc1ccc(-c2ccccc2-c2nn[nH]n2)cc1)c1nc(C)ncc1C(=O)O`: 2.78 nM.
Consider `CCN(Cc1ccc(-c2ccccc2-c2nn[nH]n2)cc1)c1ncccc1C(=O)O`, for which the Kb in assay [8] was 2 nM.
